Only some compounds are listed: those with a hit (about 3.5% of all), similar ones and a draw of the others.
MrgX1 allo act = allosterically activates human MrgX1 receptor signaling | Q96LB2 | MrgX1-HEK293, Fluo-4 calcium flux, FDSS; active compounds read high | B-score at 10 µM | hit rate 0.63% among 310,000;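 active means plate-corrected calcium response at least 3 library SD above typical, normal starting fluorescence, not activating the receptor alone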;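 further: compound read alongside a low EC10 to EC30 dose of BAM8-22 agonist; peak minus trough fluorescence over baseline measured at the second addition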
Target sequence (Q96LB2 whole entry, looked up): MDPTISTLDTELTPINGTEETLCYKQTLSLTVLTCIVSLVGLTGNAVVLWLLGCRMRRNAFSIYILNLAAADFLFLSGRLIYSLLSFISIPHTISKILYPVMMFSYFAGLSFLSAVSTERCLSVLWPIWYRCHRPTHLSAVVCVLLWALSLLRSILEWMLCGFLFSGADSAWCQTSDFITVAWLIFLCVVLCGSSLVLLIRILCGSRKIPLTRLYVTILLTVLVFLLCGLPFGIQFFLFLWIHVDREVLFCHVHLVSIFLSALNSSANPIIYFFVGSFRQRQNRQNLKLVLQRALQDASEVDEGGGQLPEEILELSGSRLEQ
RGS4 block = human RGS4 inhibition | B-score at 10 µM | HEK293 M3R/RGS4 inducible, Fluo-4 calcium flux; active compounds read high; triggered by carbachol at its EC20 | P49798 | hit rate 0.45% among 310,000;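 active means B-score, a plate-corrected calcium signal, over three deviations above library mean, with baseline fluorescence within five deviations of library mean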;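 further: RGS4 expression induced by doxycycline in cells with stable M3 receptor; B-score is computed from the integrated fluorescence ratio over baseline after carbachol; higher B-score means a larger calcium signal and so more RGS4 inhibition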
Target sequence (P49798 whole entry, looked up): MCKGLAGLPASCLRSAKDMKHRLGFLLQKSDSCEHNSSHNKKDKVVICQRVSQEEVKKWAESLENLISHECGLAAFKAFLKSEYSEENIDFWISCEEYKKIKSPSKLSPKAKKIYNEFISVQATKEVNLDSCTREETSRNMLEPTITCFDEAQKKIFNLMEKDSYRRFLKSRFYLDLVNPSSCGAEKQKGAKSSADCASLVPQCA
MrgX1 agonist = activates human MrgX1 receptor signaling; Q96LB2; MrgX1-HEK293 cells, Fluo-4 calcium fluorescence, agonist mode; active compounds read high; B-score at 10 µM; hit rate 0.44% among 310,000; AID 588627;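 active means calcium response B-score plate-corrected fluorescence ratio at least 3 library SD, with starting fluorescence B-score inside 5 SD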
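Material: MrgX1-expressing HEK293 cells; input: 15,000 cells per well; doses: test compound given as first of three sequential additions; schedule: overnight plating before 1 h dye loading; technique: Fluo-4 NW calcium-flux fluorescence, kinetic read; evaluation: baseline-normalised fluorescence change ratio, B-scored; control set: plate-wise positive and negative controls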
RGS4 pot = RGS4 potentiation or activation; hit rate 0.92% among 310,000; B-score at 10 µM; AID 463111; HEK293 M3R/inducible RGS4, carbachol calcium flux Fluo4; active compounds read low;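 active means B-score of the integrated calcium signal more than 4 SD below the library mean, with starting fluorescence not abnormally high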;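 further: negative B-score means reduced calcium response which marks RGS4 activation or potentiation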
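Assay system: Inducible-RGS4 HEK293 cells carrying M3 receptor | Schedule: Compound preincubation 20 min at room temperature before agonist | Signal: Kinetic calcium fluorescence imaging with Fluo4-AM dye, 2 µM | Read-out basis: B score from integrated fluorescence ratio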
MrgX1 antag = human MrgX1 receptor antagonism, primary screen | MRGX1-HEK293 calcium flux, Fluo-4, BAM8-22 antagonism; active compounds read low | B-score at 10 µM | hit rate 1.3% among 310,000 | Q96LB2;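 active means calcium-response B-score plate-corrected more than 3 library SD below zero, starting fluorescence within 5 deviations, no agonist response on first addition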;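 further: peak minus trough fluorescence over baseline after final BAM8-22 challenge near maximal dose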
MrgX1 allo conf = reconfirmed allosteric activator of human MrgX1 receptor; shares compounds with MrgX1 allo act; MrgX1-HEK293, Fluo-4 calcium fluorescence, FDSS; activation (ratio percentage), % at 10 µM; hit rate 13% among 1,200;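 active means ratio at least 3 SD above the weak peptide control, stable starting fluorescence, no direct agonism earlier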;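 further: compound followed by low BAM8-22 agonist challenge near EC20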
MrgX1 antag conf = confirmation of human MrgX1 receptor antagonists; hit rate 19% among 2,300; MrgX1-HEK293, BAM8-22 calcium flux, Fluo-4; active compounds read low; remaining BAM8-22 calcium response % of control (active compounds read low), % at 10 µM; shares compounds with MrgX1 antag;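 active means remaining agonist calcium response no higher than 100% minus 3 SD of agonist-only control wells, with starting fluorescence near control levels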;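 further: agonist BAM8-22 given at a near maximal EC90 to ECmax level; peak minus minimum fluorescence divided by baseline after agonist addition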
HEK293 Ca flux = activity in parental HEK293 cells lacking MrgX1 | shares compounds with MrgX1 antag | Fluo-4 calcium fluorescence, FDSS | fluorescence ratio F(max-min)/F0 at 10 µM | hit rate 2% among 4,000 | AID 624111;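 active means duplicate-averaged calcium fluorescence ratio at least three times the standard deviation of buffer wells, a nonspecific response in parental cells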
HEK293 Ca counter = counter-screen for MrgX1 allosteric activators: effect in parental HEK293 cells; parental HEK293 calcium flux, Fluo-4 fluorescence ratio; active compounds read high; fluorescence ratio F(max-min)/F0 at 10 µM; hit rate 0.4% among 4,000; AID 624114; shares compounds with MrgX1 antag;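 active means calcium fluorescence ratio, averaged over duplicates, at least 3 SD of the buffer-well ratio, meaning a nonspecific response in receptor-free cells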;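 further: untransfected parental HEK293 lacking MrgX1 used as counterscreen for MrgX1 allosteric activators; fluorescence change taken during the second addition on a kinetic imager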
HEK293 Ca cntr2 = MrgX1 activator counter-screen hit in parental HEK293 cells; Fluo-4 calcium fluorescence (FDSS); active compounds read high; shares compounds with MrgX1 antag; fluorescence ratio F(max-min)/F0 at 10 µM; hit rate 8.7% among 4,000;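 active means calcium fluorescence ratio at least three times the spread of buffer wells, meaning a non-specific response in parental cells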
An asterisk follows results filed as active.

Results for Cc1cccc(C)c1NC(=O)C1(N(Cc2ccco2)C(=O)CC2NC(=O)NC2=O)CCCCC1 (centres undefined) ?
MrgX1 allo act: inactive; RGS4 block: inactive; MrgX1 agonist: inactive; RGS4 pot: inactive; MrgX1 antag: inactive

What do the screens show for `O=C(CCn1c(=S)oc2ccccc21)NC1CCCCCC1`?
MrgX1 allo act: 6.97*; RGS4 block: inactive; MrgX1 agonist: inactive; RGS4 pot: inactive; MrgX1 antag: inactive; MrgX1 allo conf: inactive; HEK293 Ca flux: inactive; HEK293 Ca counter: inactive; HEK293 Ca cntr2: inactive

What do the screens show for `COC(=O)c1ccccc1NC(=S)NC(=O)C1CCCCC1`?
MrgX1 allo act: 7.5*; RGS4 block: inactive; MrgX1 agonist: inactive; RGS4 pot: inactive; MrgX1 antag: inactive; MrgX1 allo conf: inactive; HEK293 Ca flux: inactive; HEK293 Ca counter: inactive; HEK293 Ca cntr2: inactive

Results for CCc1cc2cc(C)ccc2nc1SCC(=O)N1CCN(C(=O)c2ccco2)CC1 ?
MrgX1 allo act: 11.1*; MrgX1 agonist: inactive; MrgX1 antag: inactive; MrgX1 allo conf: inactive; HEK293 Ca flux: inactive; HEK293 Ca counter: inactive; HEK293 Ca cntr2: inactive

How did O=C(/C=C/c1ccccc1)c1ccc2c(c1)OCO2 do in these assays?
MrgX1 allo act: inactive; RGS4 block: inactive; MrgX1 agonist: inactive; RGS4 pot: inactive; MrgX1 antag: inactive

Results for CCc1ccc(N(CC(=O)Nc2ccc(OC)cc2OC)S(C)(=O)=O)cc1 ?
MrgX1 allo act: 14.7*; RGS4 block: inactive; MrgX1 agonist: inactive; RGS4 pot: inactive; MrgX1 antag: inactive; MrgX1 allo conf: inactive; HEK293 Ca flux: inactive; HEK293 Ca counter: inactive; HEK293 Ca cntr2: inactive

Results for CC(=O)c1sc(NS(=O)(=O)c2ccc(C)cc2)nc1-c1ccccc1 ?
MrgX1 allo act: 16.4*; RGS4 block: inactive; MrgX1 agonist: inactive; RGS4 pot: inactive; MrgX1 antag: inactive; MrgX1 allo conf: inactive; HEK293 Ca flux: inactive; HEK293 Ca counter: inactive; HEK293 Ca cntr2: inactive

Results for OC(CCN1CCCCC1)(c1ccccc1)C1C[C@@H]2C=C[C@H]1C2 (some centres undefined) ?
MrgX1 allo act: 6.54*; MrgX1 agonist: inactive; MrgX1 antag: inactive; MrgX1 allo conf: inactive; HEK293 Ca flux: inactive; HEK293 Ca counter: inactive; HEK293 Ca cntr2: inactive

How did CCC(=O)Nc1cccc(-c2ccc(N3CCN(C)CC3)nn2)c1 do in these assays?
MrgX1 allo act: inactive; RGS4 block: inactive; MrgX1 agonist: inactive; RGS4 pot: inactive; MrgX1 antag: inactive

What do the screens show for `CCOC(=O)c1ccccc1NC(=O)c1ccccc1N(C)S(C)(=O)=O`?
MrgX1 allo act: 7.2*; RGS4 block: inactive; MrgX1 agonist: inactive; RGS4 pot: inactive; MrgX1 antag: inactive; MrgX1 allo conf: 9.4%*; HEK293 Ca flux: inactive; HEK293 Ca counter: inactive; HEK293 Ca cntr2: inactive

What do the screens show for `Brc1ccc2c(c1)CNc1c(ncnc1N1CCOCC1)O2`?
MrgX1 allo act: 10.5*; RGS4 block: inactive; MrgX1 agonist: inactive; RGS4 pot: inactive; MrgX1 antag: inactive; MrgX1 allo conf: 18.3%*; HEK293 Ca flux: inactive; HEK293 Ca counter: inactive; HEK293 Ca cntr2: inactive

Results for CCOC(=O)N1c2ccccc2Sc2ccccc21 ?
MrgX1 allo act: inactive; RGS4 block: inactive; MrgX1 agonist: inactive; RGS4 pot: inactive; MrgX1 antag: inactive

What do the screens show for `CCC1S/C(=N/N=C/c2ccco2)N(Cc2ccccc2C)C1=O` (centres undefined)?
MrgX1 allo act: inactive; RGS4 block: inactive; MrgX1 agonist: inactive; RGS4 pot: inactive; MrgX1 antag: inactive

Results for COc1cc(CNn2cn[nH]c2=S)cc(Br)c1OCc1ccccc1F ?
MrgX1 allo act: 6.47*; RGS4 block: inactive; MrgX1 agonist: inactive; RGS4 pot: inactive; MrgX1 antag: inactive; MrgX1 allo conf: inactive; HEK293 Ca flux: inactive; HEK293 Ca counter: inactive; HEK293 Ca cntr2: inactive

What do the screens show for `CC12COC3(C(=O)Nc4ccc(Cl)cc4)CC1CCC32C` (centres undefined)?
MrgX1 allo act: 31.2*; RGS4 block: inactive; MrgX1 agonist: inactive; RGS4 pot: inactive; MrgX1 antag: inactive; MrgX1 allo conf: 8.2%*; HEK293 Ca flux: inactive; HEK293 Ca counter: inactive; HEK293 Ca cntr2: inactive

Results for Cc1ccc2oc(C(=O)N3CCCCCC3)c(C)c2c1 ?
MrgX1 allo act: 6.47*; RGS4 block: inactive; MrgX1 agonist: inactive; RGS4 pot: inactive; MrgX1 antag: inactive; MrgX1 allo conf: inactive; HEK293 Ca flux: inactive; HEK293 Ca counter: inactive; HEK293 Ca cntr2: inactive

How did CCc1ccc(OCC(=O)NC2CCCCC2)c(Br)c1 do in these assays?
MrgX1 allo act: 8.29*; RGS4 block: inactive; MrgX1 agonist: inactive; RGS4 pot: inactive; MrgX1 antag: inactive; MrgX1 allo conf: inactive; HEK293 Ca flux: inactive; HEK293 Ca counter: inactive; HEK293 Ca cntr2: inactive

What do the screens show for `COCCSc1nnc(NC(=O)C2CCN(C(=O)c3ccco3)CC2)s1`?
MrgX1 allo act: inactive; RGS4 block: inactive; MrgX1 agonist: inactive; RGS4 pot: inactive; MrgX1 antag: inactive

What do the screens show for `Cc1[nH]c2ccccc2c1C1(O)C(=O)N(C(C)C)c2ccccc21` (centres undefined)?
MrgX1 allo act: inactive; RGS4 block: inactive; MrgX1 agonist: inactive; RGS4 pot: inactive; MrgX1 antag: inactive

How did COC(=O)C1=C(C)NC(C)=C(C(=O)OC)C1c1ccc(NC(C)=O)cc1 do in these assays?
MrgX1 allo act: inactive; RGS4 block: inactive; MrgX1 agonist: inactive; RGS4 pot: inactive; MrgX1 antag: inactive

What do the screens show for `O=C(C/C(=N/O)c1ccccc1O)C(F)F`?
MrgX1 allo act: inactive; RGS4 block: inactive; MrgX1 agonist: inactive; RGS4 pot: inactive; MrgX1 antag: inactive

What do the screens show for `O=C(NCc1cccnc1)C(=O)NC1CCCCC1`?
MrgX1 allo act: inactive; RGS4 block: inactive; MrgX1 agonist: inactive; RGS4 pot: inactive; MrgX1 antag: inactive

Bioassay records: PubChem, Johns Hopkins Ion Channel Center
